Measured values reported in ChEMBL document CHEMBL4376862, “Synthesis and evaluation of novel chlorophyll a derivatives as potent photosensitizers for photodynamic therapy” (Eur J Med Chem, 2020).
Active and inactive are the calls of the source. No cut-off for these calls is given here.

Legend:
[1] = Octanol/water partition coefficient, logP of compound by shake flask method; type: physicochemical
Summary of the method: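 Shake-flask method: equilibrium concentrations in octanol and water measured by UV-vis absorbance; log P taken as log of octanol/water concentration ratio (mg/L).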

A549 [2] = assay: Photodynamic antitumor activity against human A549 cells xenografted in BALB/c nude mouse assessed as decrease in tumor weight at 0.3 mg/kg, iv followed by laser light irradiation at 120 J/cm2 measured after 14 days; type: functional
Summary of the method: (§1)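 Male BALB/c nude mice (5–6 weeks, 14–16 g) given 2×10^6 A549 cells s.c. in 0.2 mL PBS; at 6–7 mm tumors randomized into ten groups; drug via tail vein, 650 nm diode laser 120 J/cm2 at 180 mW/cm2 24 h later; caliper volume a×b²/2, followed 14 days.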

[3] = Induction of ROS generation in DMF solution assessed as slope of the photodegradation rate of DPBF at 2 uM followed by irradiation measured every 10 secs by spectrophotometric analysis; type: functional
[4] = Induction of ROS generation in DMF solution assessed as ROS quantum yield at 2 uM followed by irradiation measured every 10 secs by spectrophotometric analysis; type: functional
[5] = Emission property of a compound in DMSO assessed as red shift at 5 uM on excitation with light at 410 to 415 nm by 3D fluorescence spectra analysis; type: physicochemical
Summary of the method: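 Stock 1 mM in DMSO, measured at […] (so in the source); excitation scanned 350–640 nm, emission 600–750 nm, 1 nm steps, room temperature, quartz cuvettes; 3D fluorescence matrix spectra recorded.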

[6] = Therapeutic index, ratio of TC50 for human A549 cells under dark to IC50 for human A549 cells irradiated with 1 J/cm2 of 650 nanometer laser light; type: toxicity, cell-based; settings: read-out: TI
Summary of the method: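 A549 cells (F-12K, 10% FBS, 37 °C, 5% CO2) seeded 24 h, then exposed to 0–10 photosensitizer for 24 h. Dark arm: MTT 48 h later. Light arm: 650 nm laser, 1 J/cm2 (25 mW/cm2, 40 s), then MTT. A570 viability relative to control, triplicate. Ratio = dark TC50 / irradiated IC50.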

A549 [7] = assay: Phototoxicity against human A549 cells assessed as reduction in cell proliferation irradiated with 1 J/cm2 of 650 nanometer laser light preincubated for 24 hrs measured after 48 hrs by MTT assay; type: functional, cell-based; settings: A549, light or radiation study
Summary of the method: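 A549 cells seeded 5×10^4 cells/100 µL per well, given […] for 24 h, then 650 nm semiconductor laser at 1 J/cm2 (25 mW/cm2, 40 s); MTT 4 h, absorbance 570 nm; viability vs control; triplicate, mean ± SD.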

[8] = Absorption property of compound in DMSO assessed as strong absorption wavelength at 1 x 10^-3 M by UV-spectra analysis; type: physicochemical; settings: 1000 µM
Summary of the method: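 Stocks 1 mM in DMSO; spectra run over […] range (units as printed), 300–800 nm in 1 nm steps, room temperature, quartz cuvettes, UV-vis spectrophotometer.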

[9] = Drug uptake in human A549 cells incubated upto 24 hrs by fluorescence spectrophotometer analysis; type: ADME, cell-based; settings: a549, 24 h
Summary of the method: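 A549 cells (F-12K, 10% FBS, 37 °C, 5% CO2) grown in 24 wells and exposed to photosensitizer for 0.5, 1, 2, 4, 8, 12 or 24 h; cells harvested by digestion, fluorescence read on a spectrophotometer.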

[10] = Dark toxicity in human A549 cells assessed as reduction in cell viability incubated under dark for 24 hrs measured after 48 hrs by MTT assay; type: cell-based; settings: read-out: TC50
Summary of the method: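 A549 cells seeded at 5×10^4 cells/100 µL per well for 24 h, treated in the dark with […] (so in the source) for 24 h; MTT added 4 h, absorbance 570 nm, 48 h later; viability as OD treated/OD control; triplicate, mean ± SD.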

[11] = Absorption property of compound in DMSO assessed as Q band absorption at 1 x 10^-3 mM by UV-spectra analysis; settings: 1 µM
A549 [12] = assay: Photodynamic antitumor activity against human A549 cells xenografted in BALB/c nude mouse assessed as increase in tumor tissue damage at 0.3 mg/kg, iv incubated for 24 hrs followed by laser light irradiation at 120 J/cm2 measured up to 14 days; type: functional, organism-based; summary of the method: as §1
Cavia porcellus [13] = assay: Phototoxicity in guinea pig assessed as change in right ear weight 4.5 mg/kg, iv followed by 10 mW/cm2 light irradiation for 10 mins measured after 1 day of light irradiation (reference value: 40.4 +/- 2.4 mg); type: organism-based; settings: in vivo
Cavia porcellus [14] = assay: Phototoxicity in guinea pig assessed as change in back skin weight 4.5 mg/kg, iv followed by 10 mW/cm2 light irradiation for 10 mins measured after 1day of light irradiation (reference value: 72.4 +/- 3.1 mg); type: organism-based; settings: in vivo, 24 h
Mus musculus [15] = assay: Phototoxicity in ICR mouse assessed as change in skin of the backs 0.45 mg/kg, iv in presence of 10 mW/cm2 light irradiation for 10 mins upto 7 days measured after 1 day of light irradiation by H and E staining based microscopic analysis; type: organism-based; settings: in vivo
A549 [16] = assay: Photodynamic antitumor activity against human A549 cells xenografted in BALB/c nude mouse assessed as reduction in tumor volume at 0.3 mg/kg, iv incubated for 24 hrs followed by laser light irradiation at 120 J/cm2 measured up to 14 days; type: functional, organism-based; summary of the method: as §1
Mus musculus [17] = assay: Phototoxicity in ICR mouse assessed as change in auricles 0.45 mg/kg, iv in presence of 10 mW/cm2 light irradiation for 10 mins upto 7 days measured after 1day of light irradiation by H and E staining based microscopic analysis; type: organism-based; settings: in vivo
Mus musculus [18] = assay: Phototoxicity in ICR mouse assessed as ear weight at 0.45 mg/kg, iv followed by 10 mW/cm2 light irradiation for 10 mins at 5 days after drug challenge measured after 1 day of light irradiation (reference value: 12.9 +/- 1.4 mg); type: organism-based; settings: in vivo
A549 [19] = assay: Photodynamic antitumor activity against human A549 cells xenografted in BALB/c nude mouse assessed as survival time at 0.3 mg/kg, iv incubated for 24 hrs followed by laser light irradiation at 120 J/cm2 measured up to 70 days; type: functional, organism-based
Summary of the method: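 Nude mice bearing A549 xenografts, 0.3 mg/kg drug i.v. then 650 nm laser 120 J/cm2 at 180 mW/cm2 after 24 h; survival shown as Kaplan-Meier with log-rank test, n = 5.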

Mus musculus [20] = assay: Phototoxicity in ICR mouse assessed as ear weight at 0.45 mg/kg, iv followed by 10 mW/cm2 light irradiation for 10 mins at 7 days after drug challenge measured after 1 day of light irradiation (13.2 +/- 1.6 mg); type: organism-based; settings: in vivo
Cavia porcellus [21] = assay: Phototoxicity in guinea pig assessed as change in back skin at 4.5 mg/kg, iv in presence of 10 mW/cm2 light irradiation for 10 mins measured after 1day of light irradiation by H and E staining based microscopic analysis; type: organism-based; settings: in vivo
Mus musculus [22] = assay: Phototoxicity in ICR mouse assessed as ear weight at 0.45 mg/kg, iv followed by 10 mW/cm2 light irradiation for 10 mins at 1 day after drug challenge measured after 1 day of light irradiation (reference value: 12.6 +/- 1.2 mg); type: organism-based; settings: in vivo
Mus musculus [23] = assay: Phototoxicity in ICR mouse assessed as change in exposed neck skin 0.45 mg/kg, iv in presence of 10 mW/cm2 light irradiation for 10 mins upto 7 days measured after 1day of light irradiation by H and E staining based microscopic analysis; type: organism-based; settings: in vivo
Cavia porcellus [24] = assay: Phototoxicity in guinea pig assessed as change in auricles of left ear at 4.5 mg/kg, iv in presence of 10 mW/cm2 light irradiation for 10 mins measured after 1day of light irradiation by H and E staining based microscopic analysis; type: organism-based; settings: in vivo
Mus musculus [25] = assay: Phototoxicity in ICR mouse assessed as ear weight at 0.45 mg/kg, iv followed by 10 mW/cm2 light irradiation for 10 mins at 3 days after drug challenge measured after 1 day of light irradiation (reference value: 12.8 +/- 1.5 mg); type: organism-based; settings: in vivo
Cavia porcellus [26] = assay: Phototoxicity in guinea pig assessed as change in left ear weight 4.5 mg/kg, iv followed by 10 mW/cm2 light irradiation for 10 mins measured after 1 day of light irradiation (reference value: 39.2 +/- 1.8 mg); type: organism-based; settings: in vivo

Compound	logP [1]	Activity (A549 [2]) [g]	K [3] [s⁻¹]	Ratio [4]	Activity [5] [nm]	selectivity ratio [6]	IC50 (A549 [7]) [nM]	Activity [8]	Drug uptake [9]	CC50 at 24 h [10] [nM]	further results
CCC1=C(C)c2cc3[nH]c(cc4nc(c5c6[nH]c(cc1n2)c(C)c6C(=O)C5)[C@@H](CCC(=O)NCC(=O)CCC(=O)O)[C@@H]4C)c(C)c3C(C)OCCOC (some centres not stated)	1.82	0.2431	0.0162	0.81	661 to 669	7.43	760	660 to 670 nm	Active	5650	
CCC1=C(C)c2cc3[nH]c(cc4nc(c5c6[nH]c(cc1n2)c(C)c6C(=O)C5)[C@@H](CCC(=O)NCC(=O)CCC(=O)O)[C@@H]4C)c(C)c3C(C)OC (some centres not stated)	1.91	0.1265	0.0195	0.975	661 to 669	4.54	590	660 to 670 nm	Active	2680	
C=Cc1c(C)c2cc3nc(c4c5[nH]c(cc6nc(cc1[nH]2)C(C)=C6CC)c(C)c5C(=O)C4)[C@@H](CCC(=O)NCC(=O)CCC(=O)O)[C@@H]3C	2.28	0.2826	0.0251	1.25	661 to 669	1.59	2010	660 to 670 nm	Active	3190	Activity [11]: 669 nm
CCCCCCOC(C)c1c(C)c2cc3nc(c4c5[nH]c(cc6nc(cc1[nH]2)C(C)=C6CC)c(C)c5C(=O)C4)[C@@H](CCC(=O)O)[C@@H]3C (some centres not stated) [HPPH]		0.0212	0.0357	1.78	661 to 669	5.91	330			1950	Activity (A549 [12]): Active; Activity (Cavia porcellus [13]): 42.2 mg; Activity (Cavia porcellus [14]): 74.1 mg; Activity (Mus musculus [15]): Non-Toxic; Activity (A549 [16]): Active; Activity (Mus musculus [17]): Non-Toxic; Activity (Mus musculus [18]): 13.1 mg; Activity (A549 [19]): Active; Activity (Mus musculus [20]): 13.2 mg; Activity (Cavia porcellus [21]): Non-Toxic; Activity (Mus musculus [22]): 12.8 mg; Activity (Mus musculus [23]): Non-Toxic; Activity (Cavia porcellus [24]): Non-Toxic; Activity (Mus musculus [25]): 13.3 mg; Activity (Cavia porcellus [26]): 42.6 mg
CCCOC(C)c1c(C)c2cc3nc(c4c5[nH]c(cc6nc(cc1[nH]2)C(C)=C6CC)c(C)c5C(=O)C4)[C@@H](CCC(=O)NCC(=O)CCC(=O)O)[C@@H]3C (some centres not stated)	2.34	0.0495	0.018	0.9	661 to 669	5.32	500	660 to 670 nm	Active	2660	
CCOC(C)c1c(C)c2cc3nc(c4c5[nH]c(cc6nc(cc1[nH]2)C(C)=C6CC)c(C)c5C(=O)C4)[C@@H](CCC(=O)NCC(=O)CCC(=O)O)[C@@H]3C (some centres not stated)	2.16	0.0527	0.0161	0.805	661 to 669	4.74	690	660 to 670 nm	Active	3270	
C=Cc1c(C)c2cc3nc(c4c5[nH]c(cc6nc(cc1[nH]2)C(C)=C6CC)c(C)c5C(=O)C4)[C@@H](CCC(=O)O)[C@@H]3C [PYROPHEOPHORBIDE A]	3.77		0.0081	0.405	661 to 669			Active			Activity (Cavia porcellus [13]): 59.2 mg; Activity (Cavia porcellus [14]): 100.3 mg; Activity (Mus musculus [17]): Non-Toxic; Activity (Mus musculus [18]): 13.2 mg; Activity (Mus musculus [20]): 13.3 mg; Activity (Mus musculus [22]): 13.1 mg; Activity (Mus musculus [23]): Non-Toxic; Activity (Mus musculus [25]): 12.7 mg; Activity (Cavia porcellus [26]): 57.2 mg
CCCOCCOC(C)c1c(C)c2cc3nc(c4c5[nH]c(cc6nc(cc1[nH]2)C(C)=C6CC)c(C)c5C(=O)C4)[C@@H](CCC(=O)NCC(=O)CCC(=O)O)[C@@H]3C (some centres not stated)	2.22	0.1154	0.0329	1.65	661 to 669	3.42	1170	660 to 670 nm	Active	4000	
CCCCCCOC(C)c1c(C)c2cc3nc(c4c5[nH]c(cc6nc(cc1[nH]2)C(C)=C6CC)c(C)c5C(=O)C4)[C@@H](CCC(=O)NCC(=O)CCC(=O)O)[C@@H]3C (some centres not stated)	2.67	0	0.0363	1.81	661 to 669	12.6	80	660 to 670 nm	Active	1010	
CCCCCOC(C)c1c(C)c2cc3nc(c4c5[nH]c(cc6nc(cc1[nH]2)C(C)=C6CC)c(C)c5C(=O)C4)[C@@H](CCC(=O)NCC(=O)CCC(=O)O)[C@@H]3C (some centres not stated)	2.61	0	0.0353	1.76	661 to 669	10.4	100	660 to 670 nm	Active	1040	
